# The list is not random: actives were taken first. Their share in the collection is about 2.5%.
# SIAE inh: blocks human sialic acid acetylesterase. Q9HAT2. SIAE FP-Rh probe binding, fluorescence polarization. inhibition, % at 9.66 µM. 0.69% of 370,000 active;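 active means inhibition above a cutoff: mean of compounds within the control limits plus 3 SD of those, cut at about 17% in these data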;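 further: 0% = plate median of compound wells and 100% = probe without SIAE protein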
# HTRA1 inhibitor: HTRA1 (human) protease inhibition | Q92743 | recombinant HTRA1, FP-rhodamine activity-based probe, fluorescence polarization | inhibition, % at 5.96 µM | 0.5% of 340,000 active | AID 504803; in the data active means inhibition above about 36%;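 further: 0% = enzyme with DMSO and 100% = wells lacking enzyme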
# Target sequence (Q92743 whole entry, looked up): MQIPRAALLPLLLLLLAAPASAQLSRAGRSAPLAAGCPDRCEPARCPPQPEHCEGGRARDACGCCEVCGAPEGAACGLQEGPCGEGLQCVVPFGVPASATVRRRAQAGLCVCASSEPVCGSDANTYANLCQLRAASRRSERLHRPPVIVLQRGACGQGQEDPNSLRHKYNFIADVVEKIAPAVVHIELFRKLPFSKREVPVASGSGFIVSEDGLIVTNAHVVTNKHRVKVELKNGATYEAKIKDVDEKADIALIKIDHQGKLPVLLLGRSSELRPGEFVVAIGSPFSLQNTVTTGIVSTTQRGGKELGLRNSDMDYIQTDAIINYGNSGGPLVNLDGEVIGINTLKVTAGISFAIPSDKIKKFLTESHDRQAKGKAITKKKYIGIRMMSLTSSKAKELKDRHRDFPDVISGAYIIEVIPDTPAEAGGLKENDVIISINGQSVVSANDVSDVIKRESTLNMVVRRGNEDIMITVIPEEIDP
# TCR-CD3 inh: human TCR-CD3 binding inhibition. TAMRA-labeled TCR probe fluorescence, biochemical. inhibition, % at 9.4 µM. 0.37% of 360,000 active. AID 651800; in the data active means inhibition above about 19%;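 further: recombinant mutant TCR 2C K166C tagged with TAMRA read by polarization; 0% = receptor in buffer alone and 100% = receptor with positive control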
# ABHD4 inh: inhibitors of mouse ABHD4; Q8VD66; purified mABHD4, FP-Rh probe fluorescence polarization; inhibition, % at 8.92 µM; 0.54% of 370,000 active;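 active means inhibition exceeding the mean over every tested compound plus 3 SD, cut at about 30% in these data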;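 further: 0% = plate median of compound wells and 100% = S159A mutant with DMSO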
#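 Doses – 8.92 µM, single dose · Material – wild-type mouse ABHD4 protein · Replication – single well per compound (singlicate) · Measure – percent inhibition of probe binding, normalized to plate controls · Schedule – 45 min compound pre-incubation plus 60 min probe step, 25 °C · Detection – fluorescence polarization with parallel and perpendicular emission, 525/598 nm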
# rCAG RNA binder: binds r(CAG) RNA repeats; r(CAG) RNA repeat, TO-PRO-1 dye displacement fluorescence; inhibition, % at 3 µM; 1.3% of 370,000 active; AID 651821;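 active means inhibition above the plate cutoff, the mean of all test compounds on that plate plus 3 SD, cut at about 35% in these data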;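 further: 0% = DMSO alone and 100% = 100 µM mitoxantrone as full dye displacement; higher means more dye released from RNA so lower well fluorescence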
# SIAE inh conf: confirmation of human SIAE inhibitors; shares compounds with SIAE inh; SIAE FP-Rh activity-based probe, fluorescence polarization; inhibition, % at 9.66 µM; 13% of 2,300 active; AID 1117263;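 active means mean inhibition of the replicates above the hit cutoff set in the primary screen, cut at about 17% in these data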;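 further: 0% = SIAE with DMSO and probe and 100% = probe without SIAE; inhibitors lower polarization as more probe stays unbound to SIAE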
# The depositor's hits bear a star; nt = no result given.
SMILES,SIAE inh,HTRA1 inhibitor,TCR-CD3 inh,ABHD4 inh,rCAG RNA binder,SIAE inh conf
S=c1[nH]nc(Cn2c(-c3ccccn3)nc3ccccc32)n1-c1ccc2c(c1)OCCO2,19.3*,4.0,3.7,2.3,2.1,3.0
COc1ccc(OC(=O)Nc2ccccc2)cc1,18.6*,-2.5,2.3,5.4,-2.2,2.0
CCOC(=O)N1CCN(S(=O)(=O)c2ccc(C(=O)N(CCN(CC)CC)c3nc4c(C)cccc4s3)cc2)CC1,13.8,-31.1,-3.9,6.7,-0.7,nt
O=[N+]([O-])c1ccc(NC2CCCC2)cc1,19.0*,-9.3,3.4,3.5,3.0,0.8
O=C(O)c1cccc(NC2=C(N3CCOCC3)C(=O)c3ccccc3C2=O)c1,-3.4,2.1,-3.1,5.4,2.3,nt
NC1=NC(=O)/C(=C/c2ccsc2)S1,0.3,6.6,0.9,-5.7,1.2,nt
Cn1ccnc1C(O)c1cccc(OCc2ccccc2)c1 (centres undefined),12.3,-1.8,-2.0,-5.9,-3.5,nt
CCCCc1ccc(NC(=S)Nc2ccc(Nc3ccc(OC)cc3)cc2)cc1,26.9*,30.5,-5.1,24.8,6.6,12.9
COc1ccc(Nc2nc(NCc3ccco3)nc(N/N=C/c3ccc(O)cc3)n2)cc1,28.5*,17.4,3.8,7.8,13.2,3.5
Cc1ncc(CO)c(/C=N/NC(=S)Nc2ccc(C(C)C)cc2)c1O,17.5*,29.3,14.0,10.7,16.1,14.8
Cc1cccc(NC(=O)CN2CCN(C(=O)C(C)Oc3ccc(C#N)cc3)CC2)c1C (centres undefined),20.1*,2.0,6.0,-1.2,-0.9,5.8
FC(F)(F)c1nc2ccccc2nc1N/N=C/c1c(Cl)cccc1Cl,5.4,7.0,2.0,11.2,-3.5,nt
Cc1cc(C)n2c(Nc3ccc4c(c3)OCCO4)c(-c3ccc(C)o3)nc2n1,17.2*,3.2,8.9,17.1,23.4,3.9
O=C(CSc1nncs1)Nc1ccc2[nH]c(=O)[nH]c2c1,17.2*,-0.8,7.6,0.2,0.0,2.1
Cc1c(C(=O)N2CCOCC2)[nH]c2c1C(=O)CC(c1ccc(Cl)cc1)C2 (centres undefined),-2.9,2.8,1.4,3.6,-7.7,nt
COc1ccc2c(c1)OC(=O)CC2c1cc(OC)c(OC)c(OC)c1 (centres undefined),1.3,3.2,-10.8,-5.4,1.9,nt
CCCn1c(Nc2ccccc2C)nc2ccccc21,37.5*,-3.8,-6.1,4.0,-4.4,-2.7
CN1C(=O)S/C(=C/c2ccc(OCc3cccc(C(=O)O)c3)cc2)C1=O,2.1,-7.0,1.2,-2.7,6.4,nt
CCC(C)Nc1cc(C)nc2ncnn12 (centres undefined),-3.6,-1.3,0.8,0.7,0.0,nt
O=C(NCCN1CCN(C(=O)C(c2ccccc2)c2ccccc2)CC1)C(=O)Nc1ccccc1,3.4,-5.0,-0.7,0.8,-2.8,nt
CCNC(=S)NNC(=O)c1ccc(OC)cc1,17.4*,3.1,2.4,-4.3,-1.6,7.0
O=C1/C(=C\c2ccco2)SC(=S)N1c1ccccc1,24.8*,11.5,1.5,18.4,26.8,3.9
CN(C)c1ccc(CNc2nc3cc(-c4ccc(F)cc4)sc3c(=O)n2C)cc1,17.4*,nt,0.9,-7.0,5.6,2.6
Cc1ccsc1C(=O)OCC(=O)NC1CCCCC1,3.6,5.6,-8.0,2.7,-1.5,nt
COc1cc(CN2CCNC(=O)C2CC(=O)NCCCN2CCOCC2)cc(OC)c1 (centres undefined),2.2,7.8,-7.7,7.7,5.1,nt
SMILES,SIAE inh,HTRA1 inhibitor,TCR-CD3 inh,ABHD4 inh,rCAG RNA binder,SIAE inh conf
CC(=O)C(C)Sc1nnc(-c2ccccc2F)n1C1CC1 (centres undefined),-8.1,3.1,6.5,5.6,-2.7,nt
O=S(=O)(c1ccc(N2CCCCCC2)nc1)N1CCCC1,19.6*,5.2,-2.2,0.7,-0.9,-0.6
O=C(NCc1ccccn1)C(=O)NCC1OCCN1S(=O)(=O)c1ccc(F)cc1 (centres undefined),19.4*,3.9,-0.3,0.1,2.9,4.5
CC(C)CS(=O)(=O)C1=NSC2=NC(=O)/C(=C\c3ccc(OC(=O)c4ccco4)cc3)C(=N)N21,-20.5,-1.5,-2.7,5.6,24.2,nt
Cc1ccc(C)c(SCC(=O)NC(=O)NCc2ccccc2)c1,3.5,-53.4,-3.5,-1.2,-4.2,nt
COC(=O)c1cn(C)c2ccc(S(=O)(=O)N(C)C3CCCCC3)cc2c1=O,20.3*,3.1,-6.2,3.9,0.5,-3.5
Cc1nc2c(o1)CCc1ccccc1C2O (centres undefined),40.5*,6.0,2.1,6.2,-0.7,3.7
CS(=O)(=O)N(CC(=O)NCCSC1CCCCC1)c1cccc(F)c1,17.6*,-0.5,-2.2,8.1,0.1,0.8
O=C(COC(=O)c1ccccc1SCC(=O)N1CCCC1)Nc1ccc(OC(F)F)cc1,19.8*,2.1,2.5,-7.3,-0.6,1.3
COc1ccccc1N1CCN(CCCCOc2cccc3ccccc23)CC1,50.0*,-1.8,1.9,13.5,-6.8,7.4
CC(=O)c1cccc(NC(=S)NC(=O)c2ccc(Cl)cc2)c1,-7.1,3.0,-6.3,9.1,-1.9,nt
COc1ccc(OC)c(CCNC(=O)C(=O)Nc2ccc3nc4n(c(=O)c3c2)CCCCC4)c1,-7.4,-7.8,-0.9,3.5,-3.3,nt
COc1ccc(NC(=O)CN2C(=O)C(C)Oc3ccc(C)cc32)cc1 (centres undefined),20.7*,0.0,-2.1,3.1,-0.4,7.1
Cc1coc2cc3oc(=O)c(CCC(=O)NCCCn4ccnc4)c(C)c3cc12,7.9,-5.4,3.5,-1.3,-3.1,nt
COc1ccc(-n2ncc3c2CC(C)(C)CC3NC(=O)C2CCN(C(C)=O)CC2)cc1 (centres undefined),3.4,-2.6,-3.3,2.4,-3.6,nt
CCOC(=O)N1CCN(C(=O)C(C)n2nc(C)n3c(cc4sccc43)c2=O)CC1 (centres undefined),-1.6,-3.3,-6.1,6.4,-5.2,nt
O=C(COC(=O)Cc1ccc(F)cc1)Nc1ccc2[nH]c(=O)[nH]c2c1,18.1*,1.2,8.0,1.0,2.6,2.1
CCN1CCc2c(sc(NC(=S)NC(=O)c3ccc(Cl)cc3)c2C(N)=O)C1,17.6*,-0.5,-2.5,8.2,19.6,0.6
Cc1ccc(C(=O)OCC(=O)NC2CCCCCC2)c(C)c1,121.8*,-7.8,5.4,4.4,-10.5,-2.4
CCOC(=O)c1cnc(SCC(=O)OCC(=O)NC2CCS(=O)(=O)C2)nc1N (centres undefined),18.0*,-2.1,-2.9,6.0,-1.6,-5.3
CCn1c(/C=C/Nc2ccccc2)[n+](CC)c2ccc(Cl)cc21,1.6,0.2,-1.4,3.5,6.9,nt
CN(C)CCOC(=O)/C(=C/c1cn(C)c2ccccc12)NC(=O)c1ccccc1,17.5*,6.7,2.0,-0.6,-5.5,3.0
COc1ccc(/C=N/Nc2nc3ccccc3[nH]2)c(OC)c1OC,21.1*,9.8,-0.1,7.9,-3.1,4.4
Cc1ccc(-c2nn(-c3ccccn3)c(=O)c3ccccc23)cc1C,-2.9,-4.3,-1.6,-6.8,-4.3,nt
CCc1ccccc1NCC(=O)Nc1ccc(Cl)c(C(F)(F)F)c1,27.0*,4.6,0.1,-15.7,4.7,11.0
O=C(O)c1cn(-c2ccc(F)c(F)c2)c2c(F)c(F)c(F)c(F)c2c1=O,19.8*,-4.8,5.6,1.6,-1.3,1.8
Cc1ccc(S(=O)(=O)N2C[C@H]3[C@H]4C(=O)N(c5ccccc5)C(=O)[C@H]4C[C@H](OC(=O)NCC4CCCCC4)[C@@]3(O)C2)cc1,-7.0,-15.5,-0.9,-7.0,9.5,nt

# Bioassay records: PubChem BioAssay, The Scripps Research Institute Molecular Screening Center
